# Measured values as given in ChEMBL document CHEMBL2321672, “Discovery of biphenylacetamide-derived inhibitors of BACE1 using de novo structure-based molecular design” (J Med Chem, 2013).
# Activity calls are given as the source filed them. No cut-off for these calls is given here.
# What was measured:
# [1] = Cytotoxicity against HEK293 cells assessed as cell viability at 100 uM after 24 hrs by MTT assay relative to control; format: cell-based; details: human, read-out: Activity
# Outline: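 MTT viability read-out on mammalian cells after 24-hour exposure to 100 µM compound; viable cells expressed as percentage remaining relative to control; mean ± SEM, n ≥ 3.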
# Beta-secretase 1 [2] = target: T1, Beta-secretase 1 (Homo sapiens, UniProt P56817); experiment: Inhibition of recombinant BACE1 (unknown origin) using FAM-SEVNLDAEFK-TAMRA as substrate incubated for 30 mins prior to substrate addition by fluorimetric analysis
# Beta-secretase 1 [3] = target: T1, Beta-secretase 1; experiment: Inhibition of recombinant BACE1 (unknown origin) using FAM-SEVNLDAEFK-TAMRA as substrate at 100 uM incubated for 30 mins prior to substrate addition by fluorimetric analysis relative to control
# HEK293 = experiment: Effect on sAPPalpha level in HEK293 cells coexpressing N-terminal […] APP at 100 uM after 24 hrs by Western blotting analysis; format: functional
# Outline: (§1)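 HEK 293 cells over-expressing BACE1 were exposed to compound at 100 µM for 24 hours. Conditioned media were western blotted for sAPPα and sAPPβ, with sAPPβ detected by antibody 1A9. Levels were compared with control.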
# Beta-secretase 1 [4] = target: T1, Beta-secretase 1; experiment: Inhibition of BACE1 (unknown origin) expressed in HEK293 cells coexpressing N-terminal […] APP assessed as decrease in sAPPbeta level at 100 uM after 24 hrs by Western blotting analysis; format: cell-based; outline: as §1
# Beta-secretase 1 [5] = target: T1, Beta-secretase 1; experiment: Inhibition of BACE1 (unknown origin) -mediated sAP-APP production expressed in HEK293 cells coexpressing N-terminal […] APP at 100 uM after 24 hrs by spectrophotometric analysis; format: cell-based
# Outline: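 HEK 293 cells stably expressing BACE1 plus wild-type human APP carrying an N-terminal alkaline phosphatase tag (AP-APP) were incubated with compound. Release of sAP-APP into conditioned media was quantified as alkaline phosphatase activity and expressed as percentage of the matched control.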
# Homo sapiens = species on record: Homo sapiens; experiment: Selectivity ratio of IC50 for recombinant BACE2 (unknown origin) to IC50 of recombinant BACE1 (unknown origin)
# Beta-secretase 2 = target: T2, Beta-secretase 2 (Homo sapiens, UniProt Q9Y5Z0); experiment: Inhibition of recombinant BACE2 (unknown origin) using FAM-SEVNLDAEFK-TAMRA as substrate incubated for 30 mins prior to substrate addition by fluorimetric analysis
# T2 sequence (Q9Y5Z0 whole entry): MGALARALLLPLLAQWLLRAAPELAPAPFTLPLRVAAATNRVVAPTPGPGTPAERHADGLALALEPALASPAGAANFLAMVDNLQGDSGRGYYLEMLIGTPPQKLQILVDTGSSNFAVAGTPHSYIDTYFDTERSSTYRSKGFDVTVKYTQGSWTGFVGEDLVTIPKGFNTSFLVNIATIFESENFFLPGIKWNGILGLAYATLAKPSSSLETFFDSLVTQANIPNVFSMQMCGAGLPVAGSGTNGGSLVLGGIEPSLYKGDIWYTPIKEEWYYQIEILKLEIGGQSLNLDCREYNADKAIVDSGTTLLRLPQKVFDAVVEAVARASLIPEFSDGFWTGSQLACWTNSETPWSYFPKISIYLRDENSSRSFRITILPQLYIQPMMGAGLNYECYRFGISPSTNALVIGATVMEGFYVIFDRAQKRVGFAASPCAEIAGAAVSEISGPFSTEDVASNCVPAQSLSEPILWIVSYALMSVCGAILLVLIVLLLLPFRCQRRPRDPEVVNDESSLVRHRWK
# T1 sequence (P56817 whole entry): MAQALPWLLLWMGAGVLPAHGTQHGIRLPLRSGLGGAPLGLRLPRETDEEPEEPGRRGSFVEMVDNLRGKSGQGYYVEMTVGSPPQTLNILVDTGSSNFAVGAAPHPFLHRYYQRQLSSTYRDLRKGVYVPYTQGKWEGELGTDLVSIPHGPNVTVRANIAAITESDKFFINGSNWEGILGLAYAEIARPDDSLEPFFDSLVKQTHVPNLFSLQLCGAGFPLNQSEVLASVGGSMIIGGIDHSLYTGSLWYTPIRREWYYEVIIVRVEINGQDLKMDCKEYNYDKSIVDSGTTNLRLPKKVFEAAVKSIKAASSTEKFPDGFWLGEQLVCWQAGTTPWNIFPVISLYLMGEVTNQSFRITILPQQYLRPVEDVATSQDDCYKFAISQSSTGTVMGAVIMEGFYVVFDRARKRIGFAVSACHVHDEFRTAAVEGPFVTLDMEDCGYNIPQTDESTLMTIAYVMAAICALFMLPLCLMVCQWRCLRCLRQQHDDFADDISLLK
IC50 (Beta-secretase 1 [2]; read-out: IC50),inhibition (Beta-secretase 1 [3]),Ratio IC50 (Homo sapiens),IC50 (Beta-secretase 2),SMILES,"viability at 24 h, 100 µM [1]",further results
> 100 µM,44.1%,–,–,CC[N+](CC)(CC)Cc1ccc(CNC(=O)Cc2ccc(-c3ccccc3)cc2)cc1,40%,–
101 µM,51.8%,2,246 µM,NCc1ccc(CNC(=O)Cc2ccc(-c3c(F)c(F)c(F)c(F)c3F)cc2)cc1,68%,Activity (HEK293; Homo sapiens): inactive; inhibition (Beta-secretase 1 [4]): Active; inhibition (Beta-secretase 1 [5]): 39.4%
63.9 µM,80.6%,–,33.2 µM,NCc1ccc(CNC(=O)Cc2ccc(-c3cc(C(F)(F)F)cc(C(F)(F)F)c3)cc2)cc1,8%,–
> 100 µM,41.3%,–,–,NCc1ccc(CNC(=O)Cc2ccc(-c3ccc(O)cc3)cc2)cc1,–,–
323 µM,35.6%,2,> 1000 µM,NCc1ccc(CNC(=O)Cc2ccc(-c3ccccc3)cc2)cc1,42%,–
63.3 µM,70.1%,2,> 1000 µM,O=C(Cc1ccc(-c2ccccc2)cc1)NCc1ccc(CN2Cc3ccccc3C2)cc1,80%,Activity (HEK293): 10%; inhibition (Beta-secretase 1 [4]): 33%; inhibition (Beta-secretase 1 [5]): 21.7%
> 100 µM,28.1%,–,–,NCc1ccc(CNC(=O)Cc2ccc(-c3ccccc3)c(O)c2)cc1,50%,–
–,inactive,–,–,COc1ccc(CNC(=O)Cc2ccc(-c3ccccc3)cc2)cc1,82%,inhibition (Beta-secretase 1 [2]): inactive
26.9 µM,102%,–,21 µM,NCc1ccc(CNC(=O)C(Cc2ccccc2)c2ccc(-c3ccccc3)cc2)cc1 (stereo unspecified),15%,–
–,inactive,–,–,COc1ccc(NC(=O)Cc2ccc(-c3ccccc3)cc2)cc1,–,–
> 100 µM,42.5%,–,–,NCc1ccc(CNC(=O)Cc2ccc(-c3ccccc3)cc2O)cc1,18%,–
33.5 µM,66.1%,2,100 µM,CC(C)C(C(=O)NCc1ccc(CN)cc1)c1ccc(-c2ccccc2)cc1 (stereo unspecified),50%,–
–,inactive,–,–,O=C(Cc1ccc(-c2ccccc2)cc1)NCCc1c[nH]c2ccccc12,–,–
58.9 µM,60.7%,2,319 µM,NCc1ccc(CNC(=O)Cc2ccc(-c3cccc(C(F)(F)F)c3)cc2)cc1,46%,–
–,inactive,–,–,O=C(Cc1ccc(-c2ccccc2)cc1)Nc1ccc(Br)cc1,–,–
77.1 µM,51.7%,2,207 µM,CC(C(=O)NCc1ccc(CN)cc1)c1ccc(-c2ccccc2)c(F)c1 (stereo unspecified),11%,–
–,–,–,–,O=C(Cc1ccc(-c2cccc(C(F)(F)F)c2)cc1)NCc1ccccc1,27%,IC50 (Beta-secretase 1 [2]): Not Active
85.7 µM,55.5%,2,194 µM,C[C@@H](C(=O)NCc1ccc(CN)cc1)c1ccc(-c2ccccc2)c(F)c1,18%,–
–,–,–,–,O=C(Cc1ccc(-c2c(F)c(F)c(F)c(F)c2F)cc1)NCc1ccccc1,61%,IC50 (Beta-secretase 1 [2]): Not Active
> 100 µM,34.4%,–,–,CCN(CC)Cc1ccc(CNC(=O)Cc2ccc(-c3ccccc3)cc2)cc1,38%,–
–,–,–,–,O=C(Cc1ccc(-c2cc(C(F)(F)F)cc(C(F)(F)F)c2)cc1)NCc1ccccc1,76%,IC50 (Beta-secretase 1 [2]): Not Active
> 100 µM,24.4%,–,–,O=C(Cc1ccc(-c2ccccc2)cc1)NCc1ccc(CN2CCCC2)cc1,24%,–
–,15.2%,–,–,O=C(Cc1ccc(-c2ccccc2)cc1)NCc1ccccc1,93%,inhibition (Beta-secretase 1 [2]): inactive
